Screening results from PubChem BioAssay.
M4 antag – antagonists of human muscarinic M4 receptor (CHRM4) | P08173 | CHO-hM4 cells, ACh EC80, Fluo-8 calcium fluorescence | inhibition, % at 3 µM | 360,000 compounds, 0.73% hits | AID 624125;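 active = inhibition above its plate's cutoff, the mean inhibition of sample wells plus 3 SD, cut at about 27% in these data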;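 note: 0% = acetylcholine EC80 with DMSO and 100% = DMSO without agonist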
Target sequence (P08173 whole entry, looked up): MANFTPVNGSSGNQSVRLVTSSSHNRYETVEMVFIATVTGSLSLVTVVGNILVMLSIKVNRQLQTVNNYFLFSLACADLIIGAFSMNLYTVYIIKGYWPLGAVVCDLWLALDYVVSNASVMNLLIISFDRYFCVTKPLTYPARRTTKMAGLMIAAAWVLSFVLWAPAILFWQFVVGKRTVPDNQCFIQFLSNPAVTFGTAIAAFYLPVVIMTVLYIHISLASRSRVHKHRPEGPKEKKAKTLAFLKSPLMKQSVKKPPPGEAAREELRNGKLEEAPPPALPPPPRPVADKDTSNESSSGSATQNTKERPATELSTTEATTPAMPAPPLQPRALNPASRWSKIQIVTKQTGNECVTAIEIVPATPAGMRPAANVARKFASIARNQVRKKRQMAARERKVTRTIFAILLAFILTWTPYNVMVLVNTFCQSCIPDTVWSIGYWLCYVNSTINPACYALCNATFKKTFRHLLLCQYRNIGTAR
CHRM5 agonist – CHRM5 agonism in calcium assay. CHO-K1 hM5 cells, Fluo-8 calcium fluorescence; 0% DMSO wells, 100% maximal acetylcholine response. activation, % at 3 µM. 360,000 compounds, 0.19% hits;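 active = activation above the run's mean over test compounds plus 3 SD, cut at about 23% in these data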;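 note: signal is peak over basal fluorescence ratio across the kinetic read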
M5 PAM – positive allosteric modulators of human muscarinic M5 receptor. AID 624038. activation, % at 3 µM. P08912. CHO-K1 hM5, Fluo-8 calcium, ACh EC20 PAM; 0% = ACh EC20, 100% = ACh EC100. 360,000 compounds, 0.3% hits;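 active = activation above the run cutoff, the mean activation of all test compounds plus 3 SD, cut at about 18% in these data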
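Measured by: Fluo-8 calcium fluorescence; material: human M5 receptor in CHO-K1 cells; schedule: Post-acetylcholine fluorescence recording 140 s; benchmarks: low control EC20 acetylcholine (0%), high control EC100 acetylcholine (100%); read-out: Max/basal fluorescence ratio as % of EC20–EC100 ACh window; compound: single dose, 3 µM nominal final test concentration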
M5 antag – antagonists of human muscarinic M5 receptor (CHRM5); CHO-hM5 cells, Fluo-8 calcium fluorescence, ACh EC80; inhibition, % at 3 µM; 360,000 compounds, 0.59% hits;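 active = inhibition above a per-plate cutoff, the mean of that plate's test compounds plus 3 SD, cut at about 27% in these data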;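 note: 0% = acetylcholine EC80 with DMSO and 100% = DMSO without agonist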
M4 PAM – positive allosteric modulators of human muscarinic M4 receptor; CHO-K1 hM4/Gqi5, Fluo-8 calcium fluorescence, ACh EC20; 0% = ACh EC20, 100% = maximal ACh; activation, % at 3 µM; 360,000 compounds, 0.4% hits; P08173;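 active = activation above its plate's cutoff, the mean activation of sample wells plus 3 SD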
CHRM4 agonist – CHRM4 agonism in calcium assay. activation, % at 3 µM. AID 624127. 360,000 compounds, 0.14% hits. CHO-K1 hM4/Gqi5, Fluo-8 calcium fluorescence; vehicle 0%, full acetylcholine response 100%;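 active = activation above the run mean over all test wells plus 3 SD, cut at about 32% in these data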;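 note: peak over basal fluorescence ratio per well then scaled between controls; 0% = DMSO wells and 100% = acetylcholine at EC100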
Starred values were filed as active, the others as inactive; . = not tested or not shown; + = active, no number. An excerpt weighted towards active compounds, which were near 1.8% of everything screened.

SMILES | M4 antag | CHRM5 agonist | M5 PAM | M5 antag | M4 PAM | CHRM4 agonist
N#C/C(=C/c1ccc(N2CCCCC2)o1)C(=O)Nc1ccc2ccccc2c1 | 84* | 457* | -21 | 91* | -23 | 181*
CCCCN1/C(=C/c2ccc3ccccc3[n+]2CC)Sc2ccccc21 | 21 | 16 | -14 | 39* | -4 | 22
Cc1cccc2c1N(CCCOc1ccc(C(C)(C)C)cc1)C(=O)C2=O | -4 | 7 | -4 | -2 | 2 | 1
COc1ccc(Cl)cc1NC(=O)CN(C)C(=O)c1cc(-c2ccncc2)nc2ccccc12 | 13 | 3 | -25 | 27* | -14 | 33*
COc1ccc(CCNCc2ccc(-c3ccccc3)cc2)cc1OC | 7 | 9 | 6 | -7 | -11 | 34*
S=C1N(c2ccccc2)C(c2ccc(Br)cc2)N2CCCN12 (stereo unspecified) | 79* | -19 | -37 | 38* | -55 | -1
O=C(COC(=O)c1ccc(Br)o1)Nc1ccc2c(c1)OCCO2 | -10 | 2 | -1 | -3 | 26* | 1
NC(=O)CC(NC(=O)Cc1cccc2ccccc12)c1ccc(N2CCC(N3CCCC3)CC2)c([N+](=O)[O-])c1 (stereo unspecified) | -3 | -5 | 8 | 7 | 14 | 0
Cc1ccc(F)cc1NC(=O)CSc1nnc(CNC(=O)c2ccco2)n1C | -6 | 4 | 4 | 0 | 9 | 0
CCOC(=O)[C@H]1[C@H]2COc3ccc(OC)cc3[C@@H]2N2C(=O)CN(Cc3ccccc3)C(=O)[C@@]12C | -5 | -8 | 5 | -1 | -6 | 10
C=CCNC(=S)Nc1ccc(OC(F)F)c(Cl)c1 | 15 | 3 | -14 | 29* | -5 | 19
CC(=O)c1c(C)[nH]c(C(=O)OCCCCN2C(=O)c3ccccc3C2=O)c1C | 10 | 9 | -24 | 31* | -15 | 22
CCn1nc(C)c(CNC(=O)c2cc(COc3ccccc3SC)on2)c1C | 0 | 5 | -10 | 6 | -8 | 12
CCC(c1nnnn1-c1ccc2c(c1)OCCO2)N1CCN(c2ncccc2C(F)(F)F)CC1 (stereo unspecified) | 4 | 0 | -9 | 3 | -7 | 6
COc1cc(C(=O)NNC(=O)COc2ccc(C)cc2)ccc1OCC(=O)N1CCOCC1 | -8 | 4 | 0 | -4 | 23* | 1
COC(=O)[C@@]1(Sc2ccc(C)cc2)CC(=O)N(c2ccc(Cl)cc2)[C@@H]1c1ccccc1 | -2 | -1 | -3 | -6 | 1 | 0
CCOC(=O)C(=O)Nc1ccc(OC)c(Cl)c1 | -3 | -3 | 0 | 5 | 23* | 2
CN1C[C@@H]2C(c3ccccc3)C3(c4cccnc4)CC2(C3)[C@H]1c1ccccc1 (stereo partly specified) | 57* | -10 | -41 | 31* | -15 | 0
O=C(CCNC(=O)C1CCN(S(=O)(=O)c2ccccc2)CC1)NCc1ccc(Cl)cc1Cl | 3 | -2 | -9 | 19 | -5 | 15
CCN1CCN(C(=S)Nc2ccc3nc4n(c(=O)c3c2)CCCCC4)CC1 | -9 | -1 | 4 | 1 | 27* | 7
COc1cc(NC(=O)c2ccc(F)cc2)c(OC)cc1Cl | -5 | -14 | 10 | -4 | -2 | -1
CCn1c(Cl)c(C=O)s/c1=N\S(=O)(=O)c1ccccc1 | 74* | -9 | -18 | 33* | -35 | 2
COc1ccc(C2=NOC(Cn3nc(C(=O)NCC4CC4)cc3-c3ccccc3)C2)cc1 (stereo unspecified) | 29* | -4 | -37 | 26 | -4 | 23
CCOC(=O)CC1(C)Oc2cc(Cl)ccc2N1S(=O)(=O)c1ccc(C)cc1 (stereo unspecified) | 24 | -5 | -19 | 31* | -16 | -1
CN1[C@@H]2CC(OC(=O)[C@H](CO)c3ccccc3)C[C@H]1[C@@H]1O[C@@H]12 (stereo partly specified) | 100* | . | . | . | -18 | 0
SMILES | M4 antag | CHRM5 agonist | M5 PAM | M5 antag | M4 PAM | CHRM4 agonist
CCCCn1nnnc1C(c1cc2ccccc2o1)N1CCN(c2c(C)cccc2C)CC1 (stereo unspecified) | -1 | 0 | -5 | 2 | 4 | 0
COc1ccc(NC2=NCCC(=O)N2Cc2cccs2)cc1 | 4 | -1 | -3 | 7 | -1 | 1
COc1cc(-c2cnc3c(NC=O)cc(-c4cccc(C(=O)NCCN(C)C)c4)cn23)cc(OC)c1OC | -2 | 0 | -1 | 8 | 1 | 0
COc1ccccc1Nc1nc(-c2ccc3c(c2)NC(=O)CO3)cs1 | -3 | -1 | 2 | -2 | 0 | 12
CCCCOc1cccc(C(=O)Nc2ccc(N3CCN(CC)CC3)cc2)c1 | 11 | -12 | -30 | 39* | -17 | 3
Cc1cc(C)c(C(=O)O)c(CC(C)(C)C(=O)O)c1 | 0 | 2 | 3 | 3 | -2 | 0
COc1ccc(NC(=O)c2cccc(OC(F)F)c2)cc1Cl | 0 | 1 | -7 | -9 | -4 | 8
CN(C(=O)c1cccc(NC(=O)Cc2ccc(NC(=O)C3CCN(C(=O)c4ccccc4)CC3)cc2)c1)C1CCCC1 | -8 | 1 | -5 | -2 | 0 | -1
c1ccc2c(c1)CCc1ccccc1C2=C1CCNCC1 | 99* | -19 | -32 | 99* | -61 | 2
CCCCCCCCCCOC(=O)Cn1c(COc2ccccc2C)[n+](C)c2ccccc21 | 92* | -27 | -33 | 53* | -18 | 28
COc1ccc(CCN(C)C(=O)CNC(=O)Cc2cccc3ccccc23)cc1OC | -5 | -4 | -6 | 13 | 0 | 2
COc1cc(/C=N/N2CCCCC2)cc(OC)c1O | 2 | 11 | 0 | -3 | 0 | 3
O=C(c1cccnc1)N1CCC2CC1c1c(Cl)cccc12 (stereo unspecified) | 1 | 1 | 0 | -6 | 2 | 1
COc1cccc(N(C(=O)Cn2nnc3ccccc32)C(C(=O)NCc2ccco2)c2cccnc2)c1 (stereo unspecified) | -4 | 0 | 2 | -1 | 1 | 1
CCOc1ccccc1-c1cc(C(=O)Nc2ccc(C(=O)O)cc2)c2ccccc2n1 | -26 | -4 | -3 | 3 | 14* | 1
Nc1cccc([N+](=O)[O-])c1 | -15 | -2 | 1 | 4 | 10 | 2
